Laboratory results: ChEMBL document CHEMBL4382211, “Design, synthesis, and X-ray studies of potent HIV-1 protease inhibitors incorporating aminothiochromane and aminotetrahydronaphthalene carboxamide derivatives as the P2 ligands” (Eur J Med Chem, 2018)

What was measured:
[1] = molecular target: Protease (Human immunodeficiency virus 1, UniProt Q9YQ12); test: Inhibition of HIV1 protease using fluorogenic substrate by continuous fluorometric assay
[2] = tested on: Human immunodeficiency virus 1; test: Antiviral activity against HIV1 NL4-3 infected in human MT4 cells after 7 days by MTT assay; type: functional, organism-based; conditions: Human immunodeficiency virus 1, NL4-3, MT4, 168 h
How it was run: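 MT-4 human T-lymphoid cells were exposed to HIV-1 NL4-3 (subtype B). IC50 values are the mean of at least two experiments.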

[3] = (§1) Cytotoxicity against human MT4 cells after 7 days by MTT assay; type: cell-based; conditions: MT4 cells
[4] = Selectivity index, ratio of CC50 for human MT4 cells to IC50 for HIV1 NL4-3; type: toxicity; conditions: read-out: Ratio CC50/IC50
How it was run: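 Antiviral IC50 measured in MT-4 human T-lymphoid cells exposed to HIV-1 NL4-3 (subtype B), with values the mean of at least two experiments. CC50 (cytotoxicity) determined in MT-4 cells, given in μM. Index calculated as CC50 divided by IC50.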

[5] = tested on: MT4; test: as §1; type: cell-based; conditions: mt4, 168 h

Chain of Protease (Q9YQ12 whole entry): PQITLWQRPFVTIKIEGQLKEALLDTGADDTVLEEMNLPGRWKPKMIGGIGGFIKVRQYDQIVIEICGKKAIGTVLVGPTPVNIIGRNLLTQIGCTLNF

COc1ccc(S(=O)(=O)N(CC(C)C)C[C@@H](O)[C@H](Cc2ccccc2)NC(=O)c2ccc3c(c2)[C@H](NC(=O)OC(C)(C)C)CCS3)cc1
Ki [1]: 26.7 nM | IC50 [2]: > 1000 nM

CC(C)(C)NC(=O)[C@@H]1C[C@@H]2CCCC[C@@H]2CN1C[C@@H](O)[C@H](Cc1ccccc1)NC(=O)[C@H](CC(N)=O)NC(=O)c1ccc2ccccc2n1
IC50 [2]: 15 nM

COc1ccc(S(=O)(=O)N(CC(C)C)C[C@@H](O)[C@H](Cc2ccccc2)NC(=O)c2ccc3c(c2)[C@@H](NC(=O)OC(C)(C)C)CC[C@H]3O)cc1
Ki [1]: 0.3 nM | IC50 [2]: > 1000 nM

COc1ccc(S(=O)(=O)N(CC(C)C)C[C@@H](O)[C@H](Cc2ccccc2)NC(=O)c2ccc3c(c2)[C@H](NC(=O)OC(C)(C)C)CCS3(=O)=O)cc1
Ki [1]: 0.1 nM | IC50 [2]: 476 nM | CC50 at 168 h [3]: > 100000 nM | selectivity ratio [4]: > 210

COc1ccc(S(=O)(=O)N(CC(C)C)C[C@@H](O)[C@H](Cc2ccccc2)NC(=O)c2ccc3c(c2)[C@@H](NC(=O)OC(C)(C)C)CC[C@@H]3O)cc1
Ki [1]: 0.14 nM | IC50 [2]: 254 nM | CC50 [5]: 33300 nM | selectivity ratio [4]: 131

COc1ccc(S(=O)(=O)N(CC(C)C)C[C@@H](O)[C@H](Cc2ccccc2)NC(=O)c2ccc3c(c2)[C@@H](NC(=O)OC(C)(C)C)CCS3(=O)=O)cc1
Ki [1]: 0.008 nM | IC50 [2]: 47 nM | CC50 at 168 h [3]: > 100000 nM | selectivity ratio [4]: > 2130

COc1ccc(S(=O)(=O)N(CC(C)C)C[C@@H](O)[C@H](Cc2ccccc2)NC(=O)c2ccc3c(c2)[C@@H](N)CC[C@H]3O)cc1
Ki [1]: 17 nM | IC50 [2]: > 1000 nM

COc1ccc(S(=O)(=O)N(CC(C)C)C[C@@H](O)[C@H](Cc2ccccc2)NC(=O)c2ccc3c(c2)[C@H](NC(=O)OC(C)(C)C)CC[C@@H]3O)cc1
Ki [1]: 1.63 nM | IC50 [2]: > 1000 nM

COc1ccc(S(=O)(=O)N(CC(C)C)C[C@@H](O)[C@H](Cc2ccccc2)NC(=O)c2ccc3c(c2)[C@@H](NC(=O)OC(C)(C)C)CCS3)cc1
Ki [1]: 0.38 nM | IC50 [2]: > 1000 nM

COc1ccc(S(=O)(=O)N(CC(C)C)C[C@@H](O)[C@H](Cc2ccccc2)NC(=O)c2ccc3c(c2)[C@H](N)CCS3(=O)=O)cc1
Ki [1]: 18 nM | IC50 [2]: > 1000 nM

COc1ccc(S(=O)(=O)N(CC(C)C)C[C@@H](O)[C@H](Cc2ccccc2)NC(=O)c2ccc3c(c2)[C@@H](N)CC[C@@H]3O)cc1
Ki [1]: 0.06 nM | IC50 [2]: 232 nM | CC50 [5]: 35100 nM | selectivity ratio [4]: 151

COc1ccc(S(=O)(=O)N(CC(C)C)C[C@@H](O)[C@H](Cc2ccccc2)NC(=O)c2ccc3c(c2)[C@H](N)CC[C@@H]3O)cc1
Ki [1]: 1.1 nM | IC50 [2]: > 1000 nM

COc1ccc(S(=O)(=O)N(CC(C)C)C[C@@H](O)[C@H](Cc2ccccc2)NC(=O)c2ccc3c(c2)[C@@H](N)CCS3(=O)=O)cc1
Ki [1]: 15.8 nM | IC50 [2]: > 1000 nM
